Laboratory results taken from publication PMC6147618 (Molecules : A Journal of Synthetic Chemistry and Natural …, 2005).

Experiments:
P450 = settings: cited from earlier work
Caco-2 monolayers = experiment: Caco-2 monolayer permeability; type: in vitro ADME; settings: Hank's balanced salt solution, 25 mM HEPES pH 7.4, 37°C
Method in brief: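 Caco-2 cells were grown in DMEM with 10% foetal bovine serum, 2mM L-glutamine and 1% non-essential amino acids, at 37°C, 95% humidity and 5% CO2, on Transwell polycarbonate inserts. Transport was run in air at 37°C and 95% humidity, in HBSS with 25mM HEPES (pH 7.4). Values are means ± sd of 5 monolayers, or n = 3 for co-incubation experiments.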

| SMILES | effect on P450-mediated metabolism of alkylamide 1 (P450; alkylamide 3 present together with 1) | diffusion across the Caco-2 monolayers (Caco-2 monolayers) | P450-mediated metabolism (P450; in the absence of alkylamide 3) |
| --- | --- | --- | --- |
| C#CC#CCCCC/C=C/C(=O)NCC(C)C [compound 3, (2E)-N-isobutylundeca-2-ene-8,10-diynamide] | prevented the rapid metabolism of 1 | rapidly diffuse |  |
| O=C(/C=C/c1ccc(O)c(O)c1)O[C@@H](C(=O)O)[C@@H](OC(=O)/C=C/c1ccc(O)c(O)c1)C(=O)O [cichoric acid] |  | non-diffusing |  |
| C/C=C\C=C/CC/C=C/C=C/C(=O)NCC(C)C [compound 1, (2E,4E,8Z,10Z)-N-isobutyldodeca-2,4,8,10-tetraenamide] |  |  | rapid metabolism |
